Assay results from different studies.
Target: Receptor-interacting serine/threonine-protein kinase 2 (RIPK2, Homo sapiens, UniProt O43353)

SMILES	test	conditions	remaining binding [%]
CN(C)c1ncc(F)c(-c2cnn3ncccc23)n1	binding	1 µM	100
FC(F)(F)Oc1cccc(-c2cnc3ccc(-c4ccncc4)nn23)c1	binding, competition with immobilised ligand	5 µM	42
C[C@@H]1CCN(c2nccc(-c3cnn4ncccc34)n2)C1	binding	1 µM	91
Cc1cc(NC(=O)c2cccc(S(F)(F)(F)(F)F)c2)cc(-n2ccn3nc(-c4cccnc4)cc23)c1	cell-free assay, competition with immobilised ligand	1 µM	88.6
N[C@@H]1CCN(c2nccc(-c3cnn4ncccc34)n2)C1	binding	1 µM	95
C[C@@H]1CN(c2cc(-c3nn(C)c4ccc(OC5(C)CC5)cc34)ncn2)C[C@H](C)O1	cell-free assay, competition with immobilised ligand	1 µM	100
O=C(c1ccc(Nc2ncc(Cl)c(-c3ccc(Cl)s3)n2)cc1)N1CCC(N2CCCC2)CC1	binding, competition with immobilised ligand	1 µM	89
CN(C)c1nccc(-c2cnn3ncccc23)n1	binding	1 µM	100
O=C(NCCCN1CCOCC1)c1ccc(Nc2ncc(Cl)c(-c3ccc(Cl)s3)n2)cc1	binding, competition with immobilised ligand	1 µM	100
O=C(NC[C@@H]1[C@H]2CN(C(=O)OCc3cc(C(F)(F)F)cc(C(F)(F)F)c3)C[C@@H]12)c1ccc2[nH]nnc2c1	cell-free assay, competition with immobilised ligand	1 µM	64
COc1ncc2cc3ccccc3nc2c1C#N	cell-free assay, competition with immobilised ligand	5 µM	100
C[C@@H](c1ccc(-n2cnc3c(N)ncnc32)cc1)N1CCc2nn(C)c(Cc3ccccc3)c2C1=O	binding, competition with immobilised ligand	0.1 µM	100
CN(C(=O)c1ccccc1)c1cc(N(C)c2ccc3c(c2)CCc2ccc(C(=O)NCCN4CCOCC4)cc2C3=O)ccc1F	cell-free assay, competition with immobilised ligand	1 µM	56
CNC(=O)[C@@H]1CC[C@@H](n2c(-c3ccc4cnccc4c3)nc3ccc(C(=O)NCc4cccc(C(N)=O)c4)cc32)C1	binding, competition with immobilised ligand	1 µM	100
Nc1cnc(N2CCc3cc(S(=O)(=O)Nc4c(F)cc(Cl)cc4F)cc(N4CCCC4=O)c32)nc1	cell-free assay, competition with immobilised ligand	1 µM	53
Cc1cnn2ncc(-c3ccnc(N(C)C)n3)c2c1	binding	1 µM	100
Cc1c[nH]c2nccc(Oc3c(F)cc(Nc4cc(Cl)nc(N)n4)cc3F)c12	cell-free assay, competition with immobilised ligand	0.1 µM	92
O=C(NCCCN1CCOCC1)c1ccc(Nc2nccc(-c3cc4ccccc4s3)n2)cc1	binding, competition with immobilised ligand	1 µM	80
CN(c1nccc(-c2cnn3ncccc23)n1)C1CC1	binding	1 µM	87
Nc1ncc2c(n1)-c1c([nH]c3ccc(C#CC4CC4)cc13)CCCC2	binding, competition with immobilised ligand	1 µM	100
CN(CCCC(F)(F)F)c1nccc(-c2cnn3ncccc23)n1	binding	1 µM	89
O=C(Nc1c[nH]nc1C(=O)NC1CCNCC1)c1cc(F)cc(F)c1	binding, competition with immobilised ligand	1 µM	53
